# Experimental data published in ChEMBL document CHEMBL5674865, “BRD4 associates with p53 in DNMT3A-mutated leukemia cells and is implicated in apoptosis by the bromodomain inhibitor JQ1” (Cancer Med, 2013).
# pIC50: −log10 of the molar value. The source made the active and inactive calls. The calls are words filed in the database; no cut-off is given here.
# Key:
# K562 [1] = experiment: Antiproliferative activity against human K562 cells assessed as decrease in cell viability after 96 hrs by WST-1 assay; format: functional, cell-based
# In short: (§1)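 WST-1 viability assay. 2 × 10^4 cells per well with compound, incubated for the indicated times, read at 450 nm 2–4 h after WST-1 addition. Viability is given as % of untreated cells by optical density. Compounds are dissolved in DMSO and diluted in PBS.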
# K562 [2] = experiment: Induction of apoptosis in human K562 cells at 0.25 uM assessed as activation of caspase 3/7 measured after 24 hrs by Caspase-Glo 3/7 assay; format: functional, cell-based
# In short: (§2)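 Caspase-Glo 3/7 luminescence assay. OCI-AML3, Raji or K562 cells plated at 20,000 per well and treated with 0.25 µmol/L JQ1, with or without 20 nmol/L TSA. Luminescence read at 2, 4 or 24 h.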
# OCI-AML-3 [3] = experiment: Antiproliferative activity against human OCI-AML-3 cells harbouring DNMT3A-R882C and NPM1c mutants co-expressing wild-type p53 at 1 uM assessed as decrease in cell viability after 96 hrs by WST-1 assay; format: functional, cell-based; in short: as §1
# OCI-AML-3 [4] = experiment: Induction of apoptosis in human OCI-AML-3 cells harbouring DNMT3A-R882C and NPM1c mutants co-expressing wild-type p53 at 0.25 uM assessed as activation of caspase 3/7 measured at 4 hrs by Caspase-Glo 3/7 assay; format: functional, cell-based; in short: as §2
# OCI-AML-3 [5] = experiment: Antiproliferative activity against human OCI-AML-3 cells harbouring DNMT3A-R882C and NPM1c mutants co-expressing wild-type p53 assessed as decrease in cell viability after 96 hrs by WST-1 assay; format: functional, cell-based; in short: as §1
# OCI-AML-3 [6] = experiment: Induction of DNA damage in human OCI-AML-3 cells harbouring DNMT3A-R882C and NPM1c mutants co-expressing wild-type p53 at 0.25 uM assessed as induction of gammaH2AX incubated for 24 hrs in combination with […] by immunolabeling method; format: functional, cell-based
# In short: (§3)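 OCI-AML3 cells treated 24 h with 0.25 µmol/L JQ1, alone or with 10 µmol/L KU60019, […] caffeine or 1 µmol/L NU7026 added together. Cells cytospun, fixed in 4% paraformaldehyde and permeabilized with 0.2% Triton X-100. Stained with anti-γH2AX (1:500) and anti-53BP1 (1:1000) for 1 h at RT, then fluorescent secondaries and DAPI. Pan-nuclear γH2AX cells and 53BP1 foci scored by microscopy. Three experiments.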
# OCI-AML-3 [7] = experiment: Antiproliferative activity against human OCI-AML-3 cells harbouring DNMT3A-R882C and NPM1c mutants co-expressing wild-type p53 at 0.25 uM assessed as decrease in cell viability in combination of 0.625 uM vorinostat after 72 hrs by WST-1 assay; format: functional, cell-based
# In short: (§4)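 WST-1 viability of OCI-AML3 combinations. 20,000 cells per well treated with 0.25 µmol/L JQ1 plus the partner compound (Nutlin-3 0–2 µmol/L or 1–5 µmol/L; TSA 20 nmol/L; vorinostat 0.625 µmol/L; sodium butyrate 0.5 mmol/L; daunorubicin 0–50 nmol/L), applied together for 72 h. Read at 450 nm and expressed as % of untreated. Three experiments run in triplicate.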
# OCI-AML-3 [8] = experiment: Antiproliferative activity against human OCI-AML-3 cells harbouring DNMT3A-R882C and NPM1c mutants co-expressing wild-type p53 at 0.25 uM assessed as decrease in cell viability in combination of 0.5 mM sodium butyrate after 72 hrs by WST-1 assay; format: functional, cell-based; in short: as §4
# OCI-AML-3 [9] = experiment: Induction of DNA damage in human OCI-AML-3 cells harbouring DNMT3A-R882C and NPM1c mutants co-expressing wild-type p53 at 0.25 uM assessed as increase in pyknotic nuclei incubated for 48 hrs by DAPI staining method; format: functional
# In short: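 OCI-AML3 cells treated with 0.25 µmol/L JQ1 for 48 h, cytospun and fixed. DAPI-stained nuclei examined by fluorescence microscopy and the percentage of pyknotic nuclei scored.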
# OCI-AML-3 [10] = experiment: Antiproliferative activity against human OCI-AML-3 cells harbouring DNMT3A-R882C and NPM1c mutants co-expressing wild-type p53 at 0.25 uM assessed as cell death after 96 hrs by trypan blue assay; format: functional, cell-based
# In short: (§5)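 OCI-AML3 growth curves. 80,000 cells per well in medium with or without 0.25 µmol/L JQ1. Viable cells counted by trypan blue exclusion every 24 h up to 96 h.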
# Raji [11] = experiment: Antiproliferative activity against human Raji cells assessed as decrease in cell viability after 96 hrs by WST-1 assay; format: functional, cell-based; in short: as §1
# OCI-AML-3 [12] = experiment: Antiproliferative activity against human OCI-AML-3 cells harbouring DNMT3A-R882C and NPM1c mutants co-expressing wild-type p53 at 0.25 uM assessed as decrease in cell viability in combination of 5 to 50 nM daunorubicin after 72 hrs by WST-1 assay; format: functional, cell-based; in short: as §4
# Raji [13] = experiment: Induction of apoptosis in human Raji cells at 0.25 uM assessed as activation of caspase 3/7 measured after 24 hrs by Caspase-Glo 3/7 assay; format: functional, cell-based; in short: as §2
# OCI-AML-3 [14] = experiment: Induction of apoptosis in human OCI-AML-3 cells harbouring DNMT3A-R882C and NPM1c mutants co-expressing wild-type p53 at 0.25 uM assessed as activation of caspase 3/7 measured at 2 hrs by Caspase-Glo 3/7 assay; format: functional, cell-based; in short: as §2
# OCI-AML-3 [15] = experiment: Antiproliferative activity against human OCI-AML-3 cells harbouring DNMT3A-R882C and NPM1c mutants co-expressing wild-type p53 at 0.25 uM assessed as decrease in cell viability in combination of 20 nM trichostatin A after 72 hrs by WST-1 assay; format: functional, cell-based; in short: as §4
# OCI-AML-3 [16] = experiment: Antiproliferative activity against human OCI-AML-3 cells harbouring DNMT3A-R882C and NPM1c mutants co-expressing wild-type p53 at 0.25 uM assessed as decrease in cell viability after 96 hrs by trypan blue assay; format: functional, cell-based; in short: as §5
# OCI-AML-3 [17] = experiment: Induction of DNA damage in human OCI-AML-3 cells harbouring DNMT3A-R882C and NPM1c mutants co-expressing wild-type p53 at 0.25 uM assessed as increase in 53BP1 foci incubated for 24 hrs by immunolabeling method; format: functional, cell-based; in short: as §3
# OCI-AML-3 [18] = experiment: Induction of DNA damage in human OCI-AML-3 cells harbouring DNMT3A-R882C and NPM1c mutants co-expressing wild-type p53 at 0.25 uM assessed as increase in pan-nuclear gammaH2AX foci incubated for 24 hrs by immunolabeling method; format: functional, cell-based; in short: as §3
# OCI-AML-3 [19] = experiment: Induction of apoptosis in human OCI-AML-3 cells harbouring DNMT3A-R882C and NPM1c mutants co-expressing wild-type p53 at 0.25 uM assessed as activation of caspase 8 measured after 24 hrs by Caspase-Glo 8 assay; format: functional, cell-based
# In short: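 Caspase-Glo 8 luminescence assay. OCI-AML3 cells plated at 20,000 per well and treated with 0.25 µmol/L JQ1 for 24 h. BI-2536 at 1 µmol/L used as positive control.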
# OCI-AML-3 [20] = experiment: Induction of apoptosis in human OCI-AML-3 cells harbouring DNMT3A-R882C and NPM1c mutants co-expressing wild-type p53 at 0.25 uM measured after 24 hrs by Annexin V/PI staining based flow cytometry method; format: functional, cell-based
# In short: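 OCI-AML3 cells treated for 24 h with 0.25 µmol/L JQ1, Nutlin-3 or both. Stained with annexin V and propidium iodide and analyzed by flow cytometry. Quadrant analysis of apoptotic populations.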
# OCI-AML-3 [21] = experiment: Induction of apoptosis in human OCI-AML-3 cells harbouring DNMT3A-R882C and NPM1c mutants co-expressing wild-type p53 at 0.25 uM assessed as activation of caspase 3/7 measured in combination of 20 nM trichostatin A after 24 hrs by Caspase-Glo 3/7 assay; format: functional, cell-based; in short: as §2
# OCI-AML-3 [22] = experiment: Induction of DNA damage in human OCI-AML-3 cells harbouring DNMT3A-R882C and NPM1c mutants co-expressing wild-type p53 at 0.25 uM assessed as induction of gammaH2AX incubated for 24 hrs in combination with 1 uM NU7026 by immunolabeling method; format: functional, cell-based; in short: as §3
# OCI-AML-3 [23] = experiment: Induction of DNA damage in human OCI-AML-3 cells harbouring DNMT3A-R882C and NPM1c mutants co-expressing wild-type p53 at 0.25 uM assessed as increase in PCNA labelling for 48 hrs by DAPI staining method; format: functional, cell-based
# OCI-AML-3 [24] = experiment: Induction of apoptosis in human OCI-AML-3 cells harbouring DNMT3A-R882C and NPM1c mutants co-expressing wild-type p53 at 0.25 uM assessed as activation of caspase 3/7 measured after 24 hrs by Caspase-Glo 3/7 assay; format: functional, cell-based; in short: as §2
# OCI-AML-3 [25] = experiment: Induction of DNA damage in human OCI-AML-3 cells harbouring DNMT3A-R882C and NPM1c mutants co-expressing wild-type p53 at 0.25 uM assessed as induction of gammaH2AX incubated for 24 hrs in combination with 10 uM KU60019 by immunolabeling method; format: functional, cell-based; in short: as §3
# OCI-AML-3 [26] = experiment: Antiproliferative activity against human OCI-AML-3 cells harbouring DNMT3A-R882C and NPM1c mutants co-expressing wild-type p53 at 0.125 to 0.25 uM assessed as decrease in cell viability in combination of 1 to 5 uM nutlin-3 after 72 hrs by WST-1 assay; format: functional, cell-based; conditions: dose 0.125-0.25 µM; in short: as §4
# OCI-AML-3 [27] = experiment: Induction of apoptosis in human OCI-AML-3 cells harbouring DNMT3A-R882C and NPM1c mutants co-expressing wild-type p53 at 1 uM assessed as activation of caspase 8 measured after 24 hrs by Caspase-Glo 8 assay; format: functional, cell-based
# In short: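 OCI-AML3 cells plated at 20,000 per well and treated for 24 h. Caspase 8 activation read as luminescent signal with the Caspase-Glo 8 kit; 1 µmol/L is the positive-control level used. Mean of at least three independent experiments ± SEM; Student's t-test, P < 0.05.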
# OCI-AML-3 [28] = experiment: Antiproliferative activity against human OCI-AML-3 cells harbouring DNMT3A-R882C and NPM1c mutants co-expressing wild-type p53 at 1 to 5 uM assessed as decrease in cell viability after 72 hrs by WST-1 assay; format: functional, cell-based; conditions: dose 1-5 µM
# In short: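 OCI-AML3 cells (DNMT3A-R882, NPM1c, p53 wild-type) in RPMI 1640 with 10% FCS, L-glutamine, penicillin and streptomycin. Cells plated at 2 × 10^4 per well and exposed for 72 h; DMSO stocks diluted in PBS. WST-1 added and absorbance read at 450 nm 2–4 h later. Viability taken relative to untreated cells (100%). Three experiments in triplicate, mean ± SEM.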
compound,measurement,setting,value
Cc1sc2c(c1C)C(c1ccc(Cl)cc1)=N[C@@H](CC(=O)OC(C)(C)C)c1nnc(C)n1-2,pIC50,"K562 [1]; K562, 96 h",< 5.70
same,Activity,K562 [2],inactive
same,Activity,OCI-AML-3 [3],Active
same,Activity,OCI-AML-3 [4],inactive
same,pIC50,"OCI-AML-3 [5]; OCI-AML-3, 96 h",~6.30
same,Activity,OCI-AML-3 [6],inactive
same,Activity,OCI-AML-3 [7],Active
same,Activity,OCI-AML-3 [8],Active
same,Activity,OCI-AML-3 [9],3.2%
same,Activity,OCI-AML-3 [10],Active
same,pIC50,Raji [11],~6.00
same,Activity,OCI-AML-3 [12],Active
same,Activity,Raji [13],Active
same,Activity,OCI-AML-3 [14],inactive
same,Activity,OCI-AML-3 [15],Active
same,Activity,OCI-AML-3 [16],Active
same,Activity,OCI-AML-3 [17],Active
same,Activity,OCI-AML-3 [18],inactive
same,Activity,OCI-AML-3 [19],inactive
same,Activity,OCI-AML-3 [20],Active
same,Activity,OCI-AML-3 [21],Active
same,Activity,OCI-AML-3 [22],inactive
same,Activity,OCI-AML-3 [23],Active
same,Activity,OCI-AML-3 [24],Active
C[C@@H]1CN(CC(=O)Nc2ccc3c(c2)Cc2cccc(-c4cc(=O)cc(N5CCOCC5)o4)c2S3)C[C@H](C)O1.Cc1sc2c(c1C)C(c1ccc(Cl)cc1)=N[C@@H](CC(=O)OC(C)(C)C)c1nnc(C)n1-2,Activity,OCI-AML-3 [25],inactive
COc1ccc(C2=NC(c3ccc(Cl)cc3)C(c3ccc(Cl)cc3)N2C(=O)N2CCNC(=O)C2)c(OC(C)C)c1.Cc1sc2c(c1C)C(c1ccc(Cl)cc1)=N[C@@H](CC(=O)OC(C)(C)C)c1nnc(C)n1-2 (stereo unspecified),Activity,OCI-AML-3 [26],Active
CC[C@@H]1C(=O)N(C)c2cnc(Nc3ccc(C(=O)NC4CCN(C)CC4)cc3OC)nc2N1C1CCCC1,Activity,OCI-AML-3 [27],Active
COc1ccc(C2=NC(c3ccc(Cl)cc3)C(c3ccc(Cl)cc3)N2C(=O)N2CCNC(=O)C2)c(OC(C)C)c1 (stereo unspecified),Activity,OCI-AML-3 [28],inactive
Cc1sc2c(c1C)C(c1ccc(Cl)cc1)=N[C@H](CC(=O)OC(C)(C)C)c1nnc(C)n1-2,Activity,K562 [1],inactive
same,Activity,OCI-AML-3 [5]; dose 1.0 µM,inactive
same,Activity,Raji [11],inactive
